Reference: the EternaBench riboswitch data

Test system: MS2 coat protein
Assay: apparent Kd, MS2 coat protein; higher = weaker binding; RNA-MaP array; FMN 200 µM where present
Summary of the method: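 Green signal was scaled to red-channel RNA signal and control-cluster median Fmax, and the apparent Kd was taken as the median of filtered per-cluster binding-curve fits. The binding series used SNAP-549-labelled MS2 coat protein from 0.7 or 1.5 nM, doubling to 3 µM, on designs transcribed by stalled E. coli RNA polymerase on Illumina sequencing-chip clusters. Each series ran without and then with constant ligand in 100 mM Tris-HCl pH 7.5, 80 mM KCl, 4 mM MgCl2, BSA, DTT, yeast tRNA and Tween-20.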

[1] = designed as: OFF switch for flavin mononucleotide, no ligand
[2] = ligand present: flavin mononucleotide, designed as: OFF switch for flavin mononucleotide
[3] = designed as: ON switch for flavin mononucleotide, no ligand
[4] = ligand present: flavin mononucleotide, designed as: ON switch for flavin mononucleotide

Sequence | apparent Kd [1] [nM] | apparent Kd [2] [nM] | apparent Kd [3] [nM] | apparent Kd [4] [nM]
AAUUGACACGUAGGAUAUCGCUCUUAAUUAACACGAGAAGGACGUACAUGAGGAUCACCCAUGUUAAAUGGUGUAGUUUAGUUG | 45.5 | 123 | – | –
AAUUGACAUGAGGAUCACCCAUGUCCACCAAACGGAGGAUAUUGGGCGGCAAAACGUUGUUAAGAAGGCCGAAAUU | – | – | 34.1 | 88.3
AAUUGGAUGCAGAAGGCAUGGACGACUCGUCACAUUAACAUGAGGAUCACCCAUGUAAUAAGACAUGAGGAUAUGCAUCCUAAA | – | – | 7.68 | 5.49
AAUUGGAUGCAGAAGGCAUGGACGACUCGUCACAUUAACAUGAGGAUCACCCAUGUGAAAACACAUGAGGAUAUGCAUCCUAAA | – | – | 17.5 | 6.41
AAUUUACAGCUAGGAUAUACAUGAGGAUCACCCAUGUGACGAUCGGAUCUUAUGAUCGUGUCCGUGUAGAAGGAGCAAAUAAGA | 8.15 | 10 | – | –
ACAAAACAUGAGGAUCACCCAUGUGAGGAUAUGCGAAACAAACAAACAAACAAACAAAGCAGAAGGCACAACAA | 22.7 | 37.1 | – | –
ACAAGAUCAGGAUAUACAUGAGGAUCACCCAUGUAUUUCAAAAAGGGACUUUCUUUAUGUAGAAGGGAUCUUGU | 50.8 | 67.2 | – | –
ACAAUAAAGGGUCUGGUUCCAUACAUGAGGAUCACCCAUGUCAAGGAUAUAACGGACGGGCGCCGUUAGAAGGUGACGACUGCG | 132 | 401 | – | –
ACAGAGCUUGACAUGAGGAUCACCCAUGUUAGAUUGUUAUGUCAGGAUAUUGUCUAGCAACUAGACAAGAAGGGAUGCUCUGUG | – | – | 364 | 56
ACAGGUUAAGGAUAUACAUGAGGAUCACCCAUGUCGAGUAUCUUGUCAUGCCGCCCAUGUAGAAGGUAACAUGG | 13.5 | 17 | – | –
ACAUAAAUUCGAGGAUAUCGGUGAUAUAAUUUACGAGAAGGCGAUAAAAGUUGUAAACUUAUAGACAUGAGGAUCACCCAUGUA | – | – | 34.8 | 34
ACAUACAUUCGAGGAUAUCGGUGAUUAAUUUUACGAGAAGGCGAUAUAAGAUUUAAUAUUUUAGACAUGAGGAUCACCCAUGUA | – | – | 27.6 | 22.7
ACAUAGUAAGGAUAUGCUGCUCGUCACUUGCGUGAUGAGUAGCAGAAGGUACAUGAGGAUCACCCAUGUAAAAA | 25.3 | 19.1 | – | –
ACAUGAGGAUCACCCAUGUACAUGGGUUUAAUUGUUUGUUACUAGGAUAUGUAUUUGAAUUUACAACAGAAGGAGUAUUAAUGU | 985 | 414 | – | –
ACAUGAGGAUCACCCAUGUAGAAUGAAGAAGGUACGUUAUUGAUAUGCAGGAAGUGUCGGUGUUGUAAGGAUAUUCUAAUAAUU | – | – | 15.5 | 8.16
ACAUGAGGAUCACCCAUGUAGAAUGAAGAAGGUAGAUACUUGAGACUCACCCAUGUACAUAGGACUAAGGAUAUUCUAAUAAUU | – | – | 14.1 | 10.7
ACAUGAGGAUCACCCAUGUAUUACAUGGUUAAGUUUAUUAACAGAAGGCGAAAAUACUUAUUGUUCGAGGAUAUGUAAUCAAUU | 38 | 54.3 | – | –
ACAUGAGGAUCACCCAUGUAUUUGUAGGAUAUACUCUAUUGUUUAUUACUCUAGUUAAAAUGUUUGUAGAAGGACAUUACAUGA | 6.81 | 7.38 | – | –
ACAUGAGGAUCACCCAUGUCUGCAUAGGAUAUUGAGGAUUAGGCAUAUUAUUAUGGAUUUGCCCACAAGAAGGAUGAAAUUGUU | – | – | 20.1 | 13.4
ACAUGAGGAUCACCCAUGUGGACAUAGGAUAUUGGUGAUCAGGCGUGUUAUACAGGAUAGGUCUGCGAGAAGGGUGUACGUUGC | – | – | 588 | 295
ACAUGAGGAUCACCCAUGUGGAGUGAAGAAGGUGGAUACUUAUGACUCUCCCAUGUACAUAGGACUGAGGAUAUUCUAAUAAUU | – | – | 31.2 | 27.2
ACAUGAGGAUCACCCAUGUUAAAUUAGGAUAUAUGACUGCACAUGAGGUUCACCCAUGUUCUACCGUAGAAGGGAUAAAUAAUU | – | – | 52.6 | 59.4
ACAUGAGGAUCACCCAUGUUACGAACAUGAGGAUCACCCAUGUAGGAUAUGCUACUCAAAGAGUAGCAGAAGGACAUGUGCCUU | 1090 | 559 | – | –
ACAUGAGGAUCACCCAUGUUAUCCGGGACUUCAAUUAUUUCUAGAAGGCUGUUUACUUGUUAGUCAGAGGAUAUAGAAUUAAAU | 10.7 | 12.5 | – | –
ACAUGAGGAUCACCCAUGUUCGUUGAAGAAGGUACGUAUGGCUGUGGCAGGAAUAUAGUUAUAUGUAAGGAUAUUCUCAUAAUU | – | – | 13.1 | 7.11
ACAUGGAAUACAGGAUAUGUUAGUUUACAGUAGAUUGGUUAUUACUUAACUACAGAAGGGUAAUACAUGAGGAUCACCCAUGUA | – | – | 18.4 | 11.8
ACAUGGUAGUAGAAGGGUAUUACUUUAGAUACAACCAUUUGUUUAGUUUAUACAGGAUAUGCUUACAUGAGGAUCACCCAUGUU | – | 8.74 | – | –
ACAUGUUUUACAGGAUAUGUUUUACAAUAAACAUUCAGUUAUUACGAUUAAACAGAAGGGUAUACAUGAGGAUCACCCAUGUAA | 17.1 | 15 | – | –
